Screening results from PubChem.
Rows were chosen to be rich in hits. Some 8.4% of all compounds tested hit in one or more screens of this group.
PostGolgi yeast: phenotypic screen on post-Golgi transport, primary screen | actives 0.9% (n = 98,000) | post-Golgi transport phenotypic cell assay | inhibition, % at 10 µM;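 further: yeast cells grown in 1536-well plates; yeast grown about 18 h at 30C before absorbance read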
Cav32 inh: Cav3.2 calcium influx blockers – cell-based, Fluo-4 calcium fluorescence, FDSS, MLSMR library, primary screen. Cav3.2-expressing cells; stronger effect = lower value. B-score at 10 µM. actives 4% (n = 100,000);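 active means single-dose well whose peak fluorescence ratio is a statistical outlier from its plate by either plate-standardised score or position-corrected B-score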
Ecoli WT expand: growth inhibitors of wild-type E. coli, primary screen, strain BW25113, expanded library, OD600; OD600 absorbance; growth inhibition, % at 100 µM; actives 0.15% (n = 98,000); AID 710, 2007;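 active means growth inhibition above about 50% at one test dose, limit read from the data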;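 further: growth measured after 20 h incubation at 37 °C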
PostGolgi ctrl: growth inhibition of yeast control strain, primary screen, counter-screen for post-Golgi transport modulator project; inhibition, % at 10 µM; efflux-deficient yeast background strain, growth absorbance A615, 16 h; actives 5% (n = 98,000)
Ecoli tolC: growth inhibitors of E. coli tolC mutant, primary screen, strain BW25113 ΔtolC::kan, 384-well | OD615 | AID 573, 2007 | actives 2.2% (n = 65,000) | growth inhibition, % at 10 µM (by protocol);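 active means growth inhibition at or above a cutoff equal to the mean over every tested compound plus 3 SD, cut at about 60% in these data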;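 further: growth measured after 20 h incubation at 37 °C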
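test system = E. coli BW25113 ΔtolC::kan bacteria | medium = LB with kanamycin 50 µg/mL | signal = OD at 615 nm | schedule = 37 °C, 20 h exposure | evaluation = % inhibition of E. coli growth | compound dosing = one dose of 10 µM final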
Numbers without * were called inactive; / = no result shown. Unless noted, no stated cut-off is given here; in the data, active means inhibition above about 30%; inactive means the rest.

SMILES	PostGolgi yeast	Cav32 inh	Ecoli WT expand	PostGolgi ctrl	Ecoli tolC
Cc1ccc(-c2[nH]c3ccccc3c2C(C[N+](=O)[O-])c2ccco2)cc1 (stereo not drawn)	3	-0.85	-8	30*	/
CC1CCCN(S(=O)(=O)c2ccc(NC(=O)Cn3nnc(-c4ccccc4F)n3)cc2)C1 (stereo not drawn)	1	-0.89	-11	4	64*
CCN(CC)c1ccc(NC(=O)CC2Oc3ccccc3NC2=O)c(C)c1 (stereo not drawn)	-4	-2.4	-2	6	-7
Cc1ccc(C)n1N1C(=O)/C(=C\c2ccc(Cl)cc2)SC1=S	40*	0.029	-14	39*	/
Cc1ccc(-c2nn3c(C)nnc3s2)cc1NCc1c(F)cccc1Cl	33*	-1.8	-5	23	17
Cc1nn(Cc2c(F)c(F)c(F)c(F)c2F)c(C)c1NC(=O)c1ccc(COc2ccccc2Cl)cc1	1	-2.1	1	-2	/
O=C1Nc2ccccc2C12NCCc1c2[nH]c2ccccc12 (stereo not drawn)	3	-3.1	9	-6	/
Cc1nc2c(cnn2-c2ccccc2Cl)c(=O)n1-c1ccc(C(C)C)cc1	5	-6.2*	-6	15	/
COc1ccccc1CNc1ncnc2c1cnn2-c1ccccc1	/	-2.8	/	/	61*
O=C(NCC(c1cccnc1)N1CCN(c2ccc(F)cc2)CC1)OCc1ccccc1 (stereo not drawn)	59*	-1	7	25	11
CCN1CCc2c(C#N)c(N3CCCCC3)nc(N3CCOCC3)c2C1	9	0.068	7	0	-12
O=C(Nc1nnc(C2CC2)s1)C1Cc2ccccc2CN1S(=O)(=O)c1ccccc1F (stereo not drawn)	3	-1.9	-6	8	/
O=C(CNS(=O)(=O)c1ccc(Br)s1)N1CCCC1	4	-0.79	-3	7	-30
O=Cc1cc2ccccc2nc1SCc1ccc(Cl)cc1	68*	-1.2	-22	23	/
Cc1ccc(-c2nnc(-c3ccncc3)n2-c2ccc(C)cc2)cc1	-2	0.0083	-8	22	/
Cc1oc(-c2ccccc2Cl)nc1CSCC(=O)NC1CCCC1	-18	-4.5*	8	11	/
Cc1ccc(N2CCN(CC(O)COC3CCCCC3)CC2)cc1 (stereo not drawn)	10	-1.7	3	19	-4
COc1ccc(-c2cc(=O)oc3cc(OCc4nn[nH]n4)ccc23)cc1	23	0.035	0	-6	27
Cc1cc(C)n2[nH]c(=O)c(N=Nc3ccccc3)c2n1	0	0.65	-2	3	/
CCOc1ccccc1CN1C(=O)NC(C)(c2ccccc2)C1=O (stereo not drawn)	0	0.78	2	13	13
Cc1ccccc1NC(C)C(=O)N/N=C/c1ccccc1OCc1cccc(Br)c1 (stereo not drawn)	-3	-6.4*	-24	8	/
COc1ccc(-c2nn3c(-c4ccco4)nnc3s2)cc1OC	11	-1.1	-1	31*	22
COc1ccccc1OCCCOc1ccc([N+](=O)[O-])cc1Cl	-4	-1.6	8	13	/
Cc1c(O)ccc(/C(Cc2ccc3ccccc3n2)=N\O)c1O	-1	-4.8*	11	-6	/
O=C(c1ccco1)N1CCN(C(c2cccs2)c2nnnn2C2CCCCC2)CC1 (stereo not drawn)	3	0.34	5	-4	-11
SMILES	PostGolgi yeast	Cav32 inh	Ecoli WT expand	PostGolgi ctrl	Ecoli tolC
Cc1ccc(S(=O)(=O)NCCCOC(=O)Nc2ccncc2)cc1	-9	0.72	3	-9	-3
CCOC(=O)NC(NC(=S)Nc1ccccc1[N+](=O)[O-])C(Cl)(Cl)Cl (stereo not drawn)	6	-1.4	8	-3	/
CCOC(=O)/C(=C\c1cccnc1)C(=O)c1cc(C(C)=O)c(Nc2ccccc2)s1	111*	4.1*	0	90*	/
COC(=O)c1ccccc1NC(=O)CSc1nc(NC(=O)c2ccccc2)c2c(C)c(C)oc2n1	0	-4.9*	-19	15	19
Cc1ccc(O)c(-c2cc(C(=O)NCc3ccncc3)[nH]n2)c1	6	-1.6	5	-2	-11
Nc1c(C(=O)Nc2ccc(Br)cc2)sc2nc(-c3ccco3)ccc12	12	-1	-11	-2	/
O=C(Nn1cnnc1)c1ccc(F)c(S(=O)(=O)N2CCCCC2)c1	18	0.044	-2	-2	-6
O=C(CCc1ccccc1)Nc1c(F)cccc1F	/	0.52	/	/	/
O=C(Nc1ccccc1)C1=C(O)CC(c2ccoc2)CC1=Nc1ccccc1 (stereo not drawn)	14	-2.5	-7	46*	35
Cc1nnc2ccc(N3CCN(c4cccc(C(F)(F)F)c4)CC3)nn12	1	-0.28	2	16	10
O=C1C2CC=C(Cl)CC2C(=O)N1CN(Cc1ccco1)CN1C(=O)C2CC=C(Cl)CC2C1=O (stereo not drawn)	-8	0.29	-10	7	3
CC(C)(C)CC(C)(C)NCC(O)COc1c(F)cc(Br)cc1F (stereo not drawn)	-2	-5.7*	27	19	/
O=C1OCC2=C1C(c1ccc3c(c1)OCO3)Sc1ccccc1N2 (stereo not drawn)	-4	-0.7	-3	24	47
C=CCc1c(C)nc2c(C(=O)O)cnn2c1C	7	0.63	-5	31*	-9
Cn1c(=O)[nH]c(=O)c2c1nc(CN1CCN(c3cccc(Cl)c3)CC1)n2CCc1ccccc1	-2	-1.4	-13	14	8
CC1CCN(C(=O)c2ccc3c(c2NCCO)C(=O)c2ccccc2C3=O)CC1	-2	2	7	17	/
CC1(c2nnc(-c3ccccc3)o2)CC(c2ccncc2)=NO1 (stereo not drawn)	/	0.56	/	/	/
C=CCN1C=CC(=C/C=C(/C#N)C(=O)OCC)C=C1	/	-6.4*	/	/	/
O=C(Cc1ccc(NS(=O)(=O)c2ccc(F)cc2)cc1)NCc1ccccc1	-7	-5.2*	7	-1	/
CN1C(=S)SC(C)(C)C1(C)NO (stereo not drawn)	-10	/	2	5	-17
Clc1ccc(-n2ncc3c(NCc4ccccn4)ncnc32)cc1	-3	-0.56	-3	32*	12
CCc1nc(N(CC)CC)c2oc3ccccc3c2n1	-6	-2.5	10	36*	34
O=C(CN1CCC(NC(=O)c2cccc(F)c2)CC1)NCc1ccccc1F	-2	/	12	11	1
CC1CCCN(S(=O)(=O)c2ccc(NC(=O)CCN3C(=O)c4ccccc4C3=O)cc2)C1 (stereo not drawn)	42*	/	-7	18	/
